Only some compounds are listed: those with a hit (about 6.8% of all), similar ones and a draw of the others.
M1 ag: M1 muscarinic receptor agonists, primary screen, CHO-M1 cells, Fluo-4 calcium, agonist mode | Muscarinic acetylcholine receptor M1 | B-score at 10 µM | actives 3% (n = 64,000) | Fluo-4 calcium fluorescence; hits give high values | AID 626, 2007;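 active = fluorescence rise, raw or as B-score row- and column-corrected plate score, outside the 99.7% band of its plate's samples, either direction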
Cdc25B inh: inhibitors of Cdc25B phosphatase catalytic domain, primary screen, biochemical, OMFP fluorescence | M-phase inducer phosphatase 2 (Homo sapiens), P30305 | recombinant Cdc25B, OMFP fluorescence Ex485/Em525 | inhibition, %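 (compounds tested at 10 µM final in the well)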 | actives 0.1% (n = 65,000); in the data active = inhibition above about 50%
Target sequence (P30305 whole entry, looked up, the tested form may be a part): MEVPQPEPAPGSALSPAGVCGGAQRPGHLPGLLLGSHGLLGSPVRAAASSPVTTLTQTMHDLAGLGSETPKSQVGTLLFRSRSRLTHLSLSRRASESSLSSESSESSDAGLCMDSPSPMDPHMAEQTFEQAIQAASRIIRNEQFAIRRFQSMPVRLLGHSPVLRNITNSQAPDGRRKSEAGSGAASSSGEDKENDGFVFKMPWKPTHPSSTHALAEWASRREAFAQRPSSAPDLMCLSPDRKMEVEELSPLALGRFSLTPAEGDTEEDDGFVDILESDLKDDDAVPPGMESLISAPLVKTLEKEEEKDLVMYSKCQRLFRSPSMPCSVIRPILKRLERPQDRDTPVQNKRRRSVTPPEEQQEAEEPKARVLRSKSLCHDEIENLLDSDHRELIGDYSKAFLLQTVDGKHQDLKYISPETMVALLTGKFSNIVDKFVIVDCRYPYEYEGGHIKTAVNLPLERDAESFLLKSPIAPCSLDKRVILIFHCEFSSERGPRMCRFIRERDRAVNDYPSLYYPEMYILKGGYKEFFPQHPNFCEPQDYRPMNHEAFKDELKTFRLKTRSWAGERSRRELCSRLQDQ
Her2 expr inh: inhibitors of Her2 protein expression, primary screen, SKBR-3 cells, AlphaScreen, 66K library; HER2 level % of control, % at 10 µM; SKBR-3 HER2 protein level, 18-24 h; hits give low values; Receptor tyrosine-protein kinase erbB-2 (Homo sapiens), P04626; actives 0.69% (n = 65,000);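 active = HER2 level under 5% of the carrier-only control; inconclusive = no clear call, values can overlap the other calls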;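 note: 100% = DMSO carrier and 0% = 500 nM PU-H71 HSP90 inhibitor; lower value means stronger loss of Her2 protein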
HEK293 NFkB inh: inhibitors of PMA/ionomycin-induced NF-kB reporter, primary screen, antigen receptor NF-kB inhibitor project, cell-based, HEK-293 luciferase reporter, luminescence; HEK-293 NF-kB luciferase reporter; inhibition, % at 3 µM; actives 0.21% (n = 62,000); AID 465, 2006;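 active = inhibition above the mean of all tested compounds plus 3 SD, cut at about 40% in these data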;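 note: 0% = stimulated DMSO wells and 100% = 10 µM reference inhibitor 5653914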
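System: NF-kB luciferase reporter HEK-293 cells | Replication: Single test | Control set: DMSO vs reference inhibitor | Evaluation: % inhibition | Schedule: 1 h pretreatment, 16 h stimulation, 37 °C | Probe or stimulus: PMA with ionomycin | Compound dosing: One dose, 3 µM | Detection: Luciferase luminescence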
MKP-1 inh: MKP-1 phosphatase inhibitors, primary screen, biochemical, in vitro | inhibition, %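 (compounds tested at a single concentration somewhere between 10 and 100 µM)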 | AID 374, 2006 | Dual specificity protein phosphatase 1 (Homo sapiens), P28562 | recombinant MKP-1, OMFP hydrolysis fluorescence | actives 0.15% (n = 65,000);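 active = inhibition above about 50%, limit read from the data; inconclusive = inhibition over screen mean plus 3 SD, below that limit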;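 note: 0% = DMSO max control wells and 100% = wells with enzyme stopped by NaOH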
M1 antagonist: antagonists of rat M1 muscarinic receptor. B-score at 10 µM. AID 628, 2007. Muscarinic acetylcholine receptor M1 (Rattus norvegicus), P08482. actives 3.4% (n = 64,000). CHO-M1 cells, Fluo-4 calcium, ACh EC80 antagonist mode; hits give low values;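 active = calcium fluorescence response, raw or row-and-column corrected B-score, differing from the plate sample mean either way at a set confidence level, mostly lower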
Redox H2O2 0p5DTT: redox cycling H2O2 generation, 0.5 mM DTT, dose response, artefact control, biochemical, Cdc25B catalytic domain | actives 50% (n = 30) | AID 682, 2007 | EC50, µM | cell-free redox cycling H2O2 generation | shares compounds with Cdc25B inh; in the data active = EC50 below about 30 µM
Redox H2O2 1DTT: redox cycling H2O2 generation, 1 mM DTT, dose response, artefact control, biochemical, 1.0 mM DTT, Cdc25B catalytic domain; EC50, µM; cell-free redox cycling H2O2 generation; shares compounds with Cdc25B inh; 30 tested, under 10 active; in the data active = EC50 below about 50 µM
Redox cycler: redox cycling hydrogen peroxide production, dose response, artefact control, biochemical, probe assessment; shares compounds with MKP-1 inh; Redox cycling H2O2 generation, DTT, phenol red/HRP; EC50, µM; 60 tested, under 10 active; AID 672, 2007; call rule not given here
M1 ag confirm: rat M1 muscarinic receptor agonists, confirmation, CHO-M1 cells, Fluo-4 calcium, duplicate retest; shares compounds with M1 ag; AID 1488, 2009; fluorescence change (max-min) at 10 µM; Fluo-4 calcium fluorescence, agonist mode; actives lie on both sides; actives 19% (n = 1,700);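 active = fluorescence change differs from the solvent-only DMSO control mean at a set confidence level in both duplicate runs; inconclusive = differs from solvent-only control mean in just one of two runs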;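 note: an EC20 dose of acetylcholine follows compound addition during the same imaging run; raw fluorescence intensity difference in instrument units with no normalization to controls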
M4 ag counter: agonist activity at rat M4 receptor, confirmation, counter-screen for M1 allosteric modulator project, cell-based, agonist mode. shares compounds with M1 ag. CHO M4/Gqi5 cells, Fluo-4 calcium fluorescence; actives lie on both sides. fluorescence change (max-min) at 10 µM. actives 9% (n = 1,700). AID 1741, 2009;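 active = fluorescence change differing from the plate's solvent-only control wells at 99.7% confidence in both duplicates, whether higher or lower; inconclusive = differs from solvent controls in only one of two duplicates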
* = called active by the depositor; ? = inconclusive; . = not tested or not shown.

SMILES	M1 ag	Cdc25B inh	Her2 expr inh	HEK293 NFkB inh	MKP-1 inh	M1 antagonist	Redox cycler	others
CCOc1cc(C2C(C(=O)c3ccc(C)o3)=C(O)C(=O)N2CCc2ccccc2)ccc1O (configuration not stated)	0.29	-7	48	20	27	-0.22	.
Cc1cc(C)n2nc(SCc3cc(=O)n4c(C)cccc4n3)nc2n1	0.0097	-3	112	18	7	-0.3	.
CCCSc1nnc(NC(=O)c2sc3nc(-c4cccs4)ccc3c2N)s1	.	20	65	17	53*	.	>50
Cc1ccccc1Nc1cc2ccccc2c(=O)[nH]1	17*	81*	15	-6	8	1.6	.	Redox H2O2 0p5DTT=>50;Redox H2O2 1DTT=>50;M1 ag confirm=64*;M4 ag counter=44
COc1ccc(N2CCN(c3ncnc4nc[nH]c34)CC2)cc1	-2.3	-7	93	7	-2	0.095	.
O=C(CSc1nnc(COc2ccccc2Cl)o1)NC(=O)NC1CCCC1	0.79	-11	97	18	26	-0.72	.
CNc1nn(-c2cccc(Cl)c2)nc1N	1.5	-7	92	-17	5	0.61	.
O=S(=O)(c1ccccc1F)N(Cc1ccco1)Cc1nnc(-c2ccccc2Br)o1	1.1	-5	79	13	23	0.87	.
Cc1cc(NC(=O)CSc2nnc(-c3ccoc3C)o2)no1	-3.7*	3	98	26	-11	0.39	.	M1 ag confirm=?;M4 ag counter=-54
CCn1c(SCC(=O)Nc2ccc3c(c2)c2ccccc2n3CC)nnc1-c1ccco1	0.029	24	83	12	64*	-0.3	>50
COc1ccc(Cn2c(C)nc3c(c2=O)c2nc4ccccc4nc2n3Cc2ccco2)cc1	-0.83	7	75	16	40	0.19	>50
N#Cc1c(-c2ccccc2)cc(-c2ccco2)c(C#N)c1N	-1.7	13	55	.	18	-0.0039	.
O=C(CSc1nnnn1-c1ccccc1)CC(=O)Nc1ccc(Cl)cc1	0.8	-10	59	6	24	0.1	.
CCOC(=O)c1ccc2c(c1)C1C=CCC1C(C(=O)O)N2 (configuration not stated)	-0.7	27	108	5	57*	0.076	>50
O=C(Nc1ccc2nc(-c3ccco3)c(-c3ccco3)nc2c1)N1CCCCCC1	30*	51*	103	1	51*	-4.6*	>50	Redox H2O2 0p5DTT=>50;Redox H2O2 1DTT=>50;M1 ag confirm=362*;M4 ag counter=?
COc1ccc(Br)cc1/C=c1\sc2nc(-c3ccco3)nn2c1=O	-1.3	61*	66	-2	58*	-1.7	>50	Redox H2O2 0p5DTT=>50;Redox H2O2 1DTT=>50
CC(C)Sc1nc2sc3c(c2c2nnc(SCC(=O)NCc4ccco4)n12)CCCC3	-0.035	15	52	0	54*	-0.086	>50
CCCCCC#CCC#CCC#CCC#CCCCC(=O)O	-0.71	20	52	.	29	0.45	>50
Cc1ccc2c(c1C)NC(C(=O)O)C1CC=CC21 (configuration not stated)	-0.61	53*	88	-2	?	-0.066	.	Redox H2O2 0p5DTT=>50;Redox H2O2 1DTT=>50
FC(F)(F)c1ccc(N2CCOCC2)c(Nc2nc3ccccc3n3cnnc23)c1	0.2	-10	-16*	5	61*	0.0064	>50
CC(C)OC(=O)CCCCCN1C(=O)CSC1=S	1	-17	33	14	-4	-0.28	.
CC(=O)[C@@H]1[C@@H]2C(=O)N(c3ccc(F)c(Cl)c3)C(=O)[C@@H]2C2c3ccccc3C=CN21 (some centres not stated)	0.73	14	194	6	20	0.51	>50
COC(=O)c1sc(S(=O)(=O)N2CCC(C)CC2)c(C(=O)OC)c1C	0.013	2	100	19	-15	0.024	.
N#Cc1c(N)sc(=S)c2c1CCN(Cc1ccccc1)C2	-0.63	102*	0.0*	-6	100*	-1.6	35*	Redox H2O2 0p5DTT=13*;Redox H2O2 1DTT=24*
Cc1cccc(NC(=O)c2cc(NC(=O)C3CCCCC3C(=O)O)ccc2N2CCCCC2)c1 (configuration not stated)	0.044	10	73	7	65*	0.2	>50
SMILES	M1 ag	Cdc25B inh	Her2 expr inh	HEK293 NFkB inh	MKP-1 inh	M1 antagonist	Redox cycler	others
COc1ccccc1-c1nn2c(-c3ccco3)nnc2s1	2.7	11	82	.	-4	-0.86	.
CCOC(=O)C(C(=O)OCC)c1cc(Br)c2noc3c2c1C(=O)c1ccccc1-3	788*	62*	-5.2*	-2	32	-0.76	.	Redox H2O2 0p5DTT=26*;Redox H2O2 1DTT=46*
COc1ccc2c(CC(=O)Nc3ccc(OC)c(NS(=O)(=O)c4ccc(F)cc4)c3)coc2c1	-1.5	-3	87	5	17	0.48	.
Cc1cc(C)n2c(SC/C(O)=C(\C#N)c3nc4ccccc4[nH]3)nnc2n1	-0.46	23	69	-3	35	0.13	.
CC(C)CCn1c(NCCc2ccccc2)nc2c1c(=O)n(C)c(=O)n2C	0.54	-8	62	11	7	-0.79	.
COCCCNC(=O)c1ccc(CS(=O)(=O)c2ccc(OC)cc2)o1	0.28	-3	78	10	-9	-0.19	.
CC(=O)N1CCc2cc(S(=O)(=O)Nc3cccc(C(F)(F)F)c3)ccc21	5.1*	2	82	34	35	-0.98	.	M1 ag confirm=-11;M4 ag counter=-34
CCOc1cc2[nH]c(=O)n(CCCCC(=O)NC3CCCCC3)c(=O)c2cc1OCC	0.38	2	84	-6	32	1.2	.
